Reference: ChEMBL document CHEMBL1275343, “A diverse series of substituted benzenesulfonamides as aldose reductase inhibitors with antioxidant activity: design, synthesis, and in vitro activity” (J Med Chem, 2010)

Assays:
[1] = target: T1, Aldo-keto reductase family 1 member A1 (Rattus norvegicus, UniProt P51635); assay: Inhibition of Fischer-344 rat kidney AK1A1
T1 sequence (P51635 whole entry): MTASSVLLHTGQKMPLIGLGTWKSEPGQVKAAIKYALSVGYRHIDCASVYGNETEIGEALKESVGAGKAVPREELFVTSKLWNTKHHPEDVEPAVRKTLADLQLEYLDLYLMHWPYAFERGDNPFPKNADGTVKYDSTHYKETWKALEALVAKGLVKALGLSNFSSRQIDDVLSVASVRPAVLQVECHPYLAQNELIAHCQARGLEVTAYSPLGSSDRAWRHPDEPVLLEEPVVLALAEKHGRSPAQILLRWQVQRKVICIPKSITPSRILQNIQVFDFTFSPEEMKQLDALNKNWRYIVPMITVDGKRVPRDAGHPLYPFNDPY

[2] = Antioxidant activity in L-alpha-phosphatidylcholine dioleoyl liposome assessed as inhibition of AAPH-induced lipid peroxidation by LOOH assay; format: functional
Summary of the method: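 Unilamellar DOPC liposomes (0.8 mM) peroxidized by aqueous-phase peroxyl radicals from thermal decomposition of AAPH; Trolox standard; lipid hydroperoxide (LOOH) quantified against a calibration curve.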

Rattus norvegicus [3] = species on record: Rattus norvegicus; assay: Selectivity ratio of IC50 for Fischer-344 rat kidney AK1A1 to IC50 for Fischer-344 rat lens ALR2; format: tissue-based; conditions: Lens of camera-type eye
[4] = target: Aldo-keto reductase family 1 member B1 (Rattus norvegicus) (UniProt P07943); assay: Inhibition of Fischer-344 rat lens ALR2 at 100 uM; format: tissue-based; conditions: Lens of camera-type eye
[5] = target: Aldo-keto reductase family 1 member B1 (Rattus norvegicus, UniProt P07943); assay: Inhibition of Fischer-344 rat lens ALR2 by least-square analysis; format: tissue-based, Lens of camera-type eye
Summary of the method: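 Lenses from Fischer-344 rats of both sexes as ALR2 source; NADPH oxidation followed spectrophotometrically. Five concentrations, IC50 by least-squares of linear portion of log(dose)-response curves (0.889<r²<0.994); triplicate.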

[6] = system: Radical scavenging activity; assay: Antioxidant activity assessed as ratio of IC50 for DPPH radical scavenging activity to concentration of DPPH; format: functional
[7] = DPPH radical scavenging activity assessed as initial rate of interaction at 0.2 mM; format: functional
Summary of the method: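 Equimolar compound and DPPH (0.2 mM each) in ethanol; initial rate estimated from the roughly linear absorbance decrease over the first 30 s. Triplicate.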

[8] = target: T2, Aldo-keto reductase family 1 member A1 (Rattus norvegicus) (UniProt P51635); assay: Inhibition of Fischer-344 rat kidney AK1A1 at 100 uM
T2 sequence (whole entry): T1 sequence (P51635 whole entry)

[9] = system: Radical scavenging activity; assay: Antioxidant activity assessed as DPPH radical scavenging activity after 270 mins by least-square analysis; format: functional
Rattus norvegicus [10] = species on record: Rattus norvegicus; assay: Selectivity ratio of inhibition of Fischer-344 rat lens ALR2sto inhibition of Fischer-344 rat kidney AK1A1 at 100 uM; format: tissue-based; conditions: Lens of camera-type eye
Summary of the method: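 Ratio of % inhibition of rat lens ALR2 to % inhibition of rat kidney ALR1, each measured at 100 μM compound.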

[11] = target: T3, Aldo-keto reductase family 1 member A1 (Homo sapiens, UniProt P14550); assay: Inhibition of AK1A1
T3 sequence (P14550 whole entry): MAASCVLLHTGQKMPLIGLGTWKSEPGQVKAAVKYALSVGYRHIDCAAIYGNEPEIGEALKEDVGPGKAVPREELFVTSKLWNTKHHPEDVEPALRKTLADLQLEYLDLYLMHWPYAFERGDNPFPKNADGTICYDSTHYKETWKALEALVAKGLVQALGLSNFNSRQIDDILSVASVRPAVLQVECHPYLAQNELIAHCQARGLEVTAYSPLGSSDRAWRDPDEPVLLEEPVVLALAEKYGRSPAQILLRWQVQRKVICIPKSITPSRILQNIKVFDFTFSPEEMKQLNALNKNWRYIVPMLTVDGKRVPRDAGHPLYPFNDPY

Row | IC50 [1] | IC50 [2] | inhibition [4] | IC50 [5] | inhibition [8] | IC50 [9] | IC50 [11] | Structure (SMILES) | Ratio IC50 (Rattus norvegicus [3]) | Ratio [6] | Activity [7] | Selectivity ratio (Rattus norvegicus [10])
1 | 6.9 µM | 68.6 µM | 87.7% | 7.9 µM | 81.1% | 49.7 µM | – | O=C(Nc1ccc(S(=O)(=O)Nc2cc(F)c(O)c(F)c2)cc1)c1ccccc1 | 0.87 | 0.25 | 0.817 s⁻¹ | –
2 | 10.3 µM | 48.1 µM | 84.1% | – | 85.4% | 44.7 µM | – | Nc1ccc(S(=O)(=O)Nc2cc(F)c(O)c(F)c2)cc1 | 0.73 | 0.22 | 0.777 s⁻¹ | –
3 | 25.5 µM | 81.7 µM | 63.6% | 37.8 µM | 68.5% | 51.6 µM | – | CCNC(=O)Nc1ccc(S(=O)(=O)Nc2cc(F)c(O)c(F)c2)cc1 | 0.67 | 0.28 | 0.859 s⁻¹ | –
4 | 23.8 µM | 55.1 µM | 79.5% | – | 83% | 45.2 µM | – | COc1ccc(S(=O)(=O)Nc2cc(F)c(O)c(F)c2)cc1 | 1.54 | 0.23 | 0.661 s⁻¹ | –
5 | 105 µM | 66 µM | 55.8% | 91.5 µM | 50.6% | 45.1 µM | – | O=S(=O)(Nc1cc(F)c(O)c(F)c1)c1ccc(C(F)(F)F)cc1 | 1.15 | 0.23 | 0.49 s⁻¹ | –
6 | 133 µM | 45.7 µM | 63.9% | – | 55.7% | 54.8 µM | – | O=[N+]([O-])c1ccc(S(=O)(=O)Nc2cc(F)c(O)c(F)c2)cc1 | 2.99 | 0.27 | 0.465 s⁻¹ | –
7 | 12.4 µM | 70.7 µM | 77.9% | 12 µM | 71.7% | 56.9 µM | – | COc1ccc(C(=O)Nc2ccc(S(=O)(=O)Nc3cc(F)c(O)c(F)c3)cc2)cc1 | 1.03 | 0.26 | 0.995 s⁻¹ | –
8 | 19.6 µM | 95.9 µM | 71.3% | – | 79.2% | 49 µM | – | O=S(=O)(Nc1cc(F)c(O)c(F)c1)c1ccccc1 | 0.6 | 0.25 | 0.498 s⁻¹ | 0.89
9 | 281 µM | 97.1 µM | 61.1% | 57.1 µM | 41.7% | 48.6 µM | – | O=S(=O)(Nc1cc(F)c(O)c(F)c1)c1ccc(-n2cccc2)cc1 | 4.92 | 0.24 | 0.489 s⁻¹ | –
10 | 0.323 µM | 73.1 µM | 87.4% | 0.397 µM | 95.3% | 61.9 µM | – | Nc1ccc(S(=O)(=O)N(Cc2ccc(Br)cc2F)c2cc(F)c(O)c(F)c2)cc1 | 0.81 | 0.31 | 0.977 s⁻¹ | –

More lines, now with the values behind:

Row | Structure (SMILES) | IC50 [1] | IC50 [2] | inhibition [4] | IC50 [5] | inhibition [8] | IC50 [9] | IC50 [11] | Ratio IC50 (Rattus norvegicus [3]) | Ratio [6] | Activity [7] | Selectivity ratio (Rattus norvegicus [10])
11 | O=S(=O)(NCc1nnn[nH]1)c1ccccc1 | – | – | 23.8% | – | 19.9% | – | – | – | – | – | 1.2
12 | O=[N+]([O-])c1ccc(S(=O)(=O)N(Cc2ccc(Br)cc2F)c2cc(F)c(O)c(F)c2)cc1 | 15.4 µM | 61.8 µM | 75.1% | 9 µM | 69.8% | 61.5 µM | – | 1.71 | 0.31 | 0.974 s⁻¹ | –
13 | O=S(=O)(Nc1nnn[nH]1)c1ccccc1 | – | – | 44.8% | – | 21.7% | – | – | – | – | – | 2.06
14 | CCCC(CCC)C(=O)O [VALPROIC ACID] | – | – | – | – | – | – | 50.1 µM | – | – | – | –
15 | Cc1c(C)c2c(c(C)c1O)CCC(C)(C(=O)O)O2 (centres undefined) [TROLOX] | – | 93.5 µM | – | – | – | 37 µM | – | – | 0.19 | 1.81 s⁻¹ | –
16 | O=S(=O)(c1ccccc1)N(Cc1ccc(Br)cc1F)c1cc(F)c(O)c(F)c1 | 11.9 µM | 66 µM | 74.6% | 5.7 µM | 69.2% | 60.9 µM | – | 2.09 | 0.3 | 1 s⁻¹ | –
17 | O=C(O)CNS(=O)(=O)c1ccccc1 | – | – | 51.7% | 86.7 µM | 30.5% | – | – | – | – | – | 1.69
18 | CS(=O)(=O)NC(=O)CNS(=O)(=O)c1ccccc1 | – | – | 32.9% | – | 12.2% | – | – | – | – | – | 2.69
19 | O=C1NOC[C@H]1NS(=O)(=O)c1ccccc1 | – | – | 25.7% | – | 22.4% | – | – | – | – | – | 1.15
20 | O=S(=O)(c1ccccc1)N(c1cc(F)c(O)c(F)c1)S(=O)(=O)c1ccccc1 | 9.7 µM | 139 µM | 65.1% | 28.1 µM | 93.8% | 63.2 µM | – | 0.35 | 0.32 | 0.967 s⁻¹ | –
21 | O=C1NOC[C@@H]1NS(=O)(=O)c1ccccc1 | – | – | 48.9% | 71.2 µM | 2.67% | – | – | – | – | – | 18.3
